# In ChEMBL document CHEMBL1132569:
# Assays:
# [1] = molecular target: T1, Muscarinic acetylcholine receptor M4 (Homo sapiens) (UniProt P08173); test: Binding affinity at the NMS liganded human muscarinic acetylcholine receptor M4 was estimated as log affinity (log1/M)
# T1 sequence (whole entry): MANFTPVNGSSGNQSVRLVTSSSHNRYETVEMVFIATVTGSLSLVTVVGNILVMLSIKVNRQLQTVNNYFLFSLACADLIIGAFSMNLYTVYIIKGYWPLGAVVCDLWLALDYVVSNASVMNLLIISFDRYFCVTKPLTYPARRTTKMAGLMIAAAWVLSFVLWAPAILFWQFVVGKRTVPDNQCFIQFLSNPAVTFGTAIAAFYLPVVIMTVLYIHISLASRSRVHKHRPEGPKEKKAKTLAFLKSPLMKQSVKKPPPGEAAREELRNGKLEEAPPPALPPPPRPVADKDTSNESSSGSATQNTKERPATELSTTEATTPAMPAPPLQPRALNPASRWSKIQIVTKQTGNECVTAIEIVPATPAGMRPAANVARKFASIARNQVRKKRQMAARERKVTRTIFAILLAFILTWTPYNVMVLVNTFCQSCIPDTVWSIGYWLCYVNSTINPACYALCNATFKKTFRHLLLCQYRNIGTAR
# Outline: (§1)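 Equilibrium runs were ≥2 h with 2 × 10⁻⁴ M GTP and 0.1–0.7 nM ³H-NMS. Nonspecific binding was defined with 10⁻⁶ M QNB, and bound ligand was filtered and counted. Log affinities came from semiquantitative plus off-rate, quantitative equilibrium, or nonequilibrium assays, fitted by nonlinear least squares to the allosteric ternary complex model.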
# [2] = molecular target: T1, Muscarinic acetylcholine receptor M4 (Homo sapiens); test: Binding affinity at the unliganded human muscarinic acetylcholine receptor M4 was estimated as log affinity (log1/M); outline: as §1
# [3] = molecular target: T1, Muscarinic acetylcholine receptor M4 (Homo sapiens); test: Cooperativity with NMS at human muscarinic acetylcholine receptor M4
# Outline: (§2)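 Equilibrium ³H-NMS binding in CHO membranes expressing human m1–m5 receptors was measured with and without ACh, alone and with three agent concentrations. Data were converted to affinity ratios, meaning apparent primary-ligand affinity with agent divided by affinity without it.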
# [4] = molecular target: T1, Muscarinic acetylcholine receptor M4 (Homo sapiens); test: Cooperativity with acetylcholine at human muscarinic acetylcholine receptor M4; outline: as §2
# [5] = molecular target: Muscarinic acetylcholine receptor M3 (Homo sapiens) (UniProt P20309); test: Cooperativity with NMS at human muscarinic acetylcholine receptor M3; outline: as §2
# [6] = molecular target: Muscarinic acetylcholine receptor M3 (Homo sapiens) (UniProt P20309); test: Cooperativity with acetylcholine at human muscarinic acetylcholine receptor M3; outline: as §2
# [7] = molecular target: Muscarinic acetylcholine receptor M3 (Homo sapiens) (UniProt P20309); test: Binding affinity at the NMS liganded human muscarinic acetylcholine receptor M3 was estimated as log affinity (log1/M); outline: as §1
# [8] = molecular target: Muscarinic acetylcholine receptor M3 (Homo sapiens) (UniProt P20309); test: Binding affinity at the unliganded human muscarinic acetylcholine receptor M3 was estimated as log affinity (log1/M); outline: as §1
# [9] = molecular target: T2, Muscarinic acetylcholine receptor M2 (Homo sapiens) (UniProt P08172); test: Binding affinity at the NMS liganded human muscarinic acetylcholine receptor M2 was estimated as log affinity (log1/M); outline: as §1
# T2 sequence (whole entry): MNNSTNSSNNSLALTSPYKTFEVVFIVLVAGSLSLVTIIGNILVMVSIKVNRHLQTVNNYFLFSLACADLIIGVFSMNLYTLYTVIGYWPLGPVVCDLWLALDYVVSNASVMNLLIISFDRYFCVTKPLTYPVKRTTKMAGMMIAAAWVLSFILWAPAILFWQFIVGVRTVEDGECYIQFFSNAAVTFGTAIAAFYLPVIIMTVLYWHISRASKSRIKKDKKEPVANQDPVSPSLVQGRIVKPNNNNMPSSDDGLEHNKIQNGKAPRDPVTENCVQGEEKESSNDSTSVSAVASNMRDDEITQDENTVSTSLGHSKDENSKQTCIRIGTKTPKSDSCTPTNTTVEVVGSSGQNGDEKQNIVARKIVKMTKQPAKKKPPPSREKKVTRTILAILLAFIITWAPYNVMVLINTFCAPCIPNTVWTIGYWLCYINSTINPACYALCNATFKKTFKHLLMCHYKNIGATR
# [10] = molecular target: T2, Muscarinic acetylcholine receptor M2 (Homo sapiens); test: Binding affinity at the unliganded human muscarinic acetylcholine receptor M2 was estimated as log affinity (log1/M); outline: as §1
# [11] = molecular target: T2, Muscarinic acetylcholine receptor M2 (Homo sapiens); test: Cooperativity with NMS at human muscarinic acetylcholine receptor M2; outline: as §2
# [12] = molecular target: T2, Muscarinic acetylcholine receptor M2 (Homo sapiens); test: Cooperativity with acetylcholine at human muscarinic acetylcholine receptor M2; outline: as §2
# [13] = molecular target: T3, Muscarinic acetylcholine receptor M1 (Homo sapiens) (UniProt P11229); test: Binding affinity at the NMS liganded human muscarinic acetylcholine receptor M1 was estimated as log affinity (log1/M); outline: as §1
# T3 sequence (whole entry): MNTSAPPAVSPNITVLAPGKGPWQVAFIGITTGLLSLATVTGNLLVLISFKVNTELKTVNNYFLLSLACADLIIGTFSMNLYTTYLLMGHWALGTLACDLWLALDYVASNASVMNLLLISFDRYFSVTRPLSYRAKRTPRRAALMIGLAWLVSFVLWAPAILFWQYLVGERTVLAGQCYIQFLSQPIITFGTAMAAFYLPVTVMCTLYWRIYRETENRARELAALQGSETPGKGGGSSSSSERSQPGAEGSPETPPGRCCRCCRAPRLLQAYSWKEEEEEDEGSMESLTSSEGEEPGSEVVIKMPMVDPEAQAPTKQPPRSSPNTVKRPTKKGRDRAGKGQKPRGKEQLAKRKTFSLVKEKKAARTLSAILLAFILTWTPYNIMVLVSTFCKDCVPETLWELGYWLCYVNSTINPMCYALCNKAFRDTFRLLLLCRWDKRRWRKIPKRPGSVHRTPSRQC
# [14] = molecular target: T3, Muscarinic acetylcholine receptor M1 (Homo sapiens); test: Binding affinity at the unliganded human muscarinic acetylcholine receptor M1 was estimated as log affinity (log1/M); outline: as §1
# [15] = molecular target: T3, Muscarinic acetylcholine receptor M1 (Homo sapiens); test: Cooperativity with NMS at human muscarinic acetylcholine receptor M1; outline: as §2
# [16] = molecular target: T3, Muscarinic acetylcholine receptor M1 (Homo sapiens); test: Cooperativity with acetylcholine at human muscarinic acetylcholine receptor M1; outline: as §2
# Chain of Muscarinic acetylcholine receptor M3 (Homo sapiens) (P20309 whole entry, looked up): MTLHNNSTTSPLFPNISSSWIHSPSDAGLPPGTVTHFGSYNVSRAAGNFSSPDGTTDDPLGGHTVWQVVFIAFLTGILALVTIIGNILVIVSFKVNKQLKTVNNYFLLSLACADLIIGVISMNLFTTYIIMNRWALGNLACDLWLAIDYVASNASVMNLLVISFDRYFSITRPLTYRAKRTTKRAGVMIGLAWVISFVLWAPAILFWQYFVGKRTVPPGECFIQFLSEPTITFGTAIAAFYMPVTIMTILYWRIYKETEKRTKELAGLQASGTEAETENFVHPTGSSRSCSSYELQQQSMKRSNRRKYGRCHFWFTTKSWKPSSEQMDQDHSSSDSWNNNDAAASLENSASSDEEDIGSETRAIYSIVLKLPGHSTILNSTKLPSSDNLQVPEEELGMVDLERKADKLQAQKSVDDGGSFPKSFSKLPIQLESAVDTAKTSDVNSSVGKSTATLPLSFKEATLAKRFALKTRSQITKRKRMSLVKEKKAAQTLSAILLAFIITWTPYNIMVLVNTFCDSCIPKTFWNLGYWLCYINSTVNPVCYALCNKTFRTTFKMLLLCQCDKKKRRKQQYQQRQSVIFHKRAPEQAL
Structure (SMILES),Affinity [1],Affinity [2],Cooperativity [3],Cooperativity [4],Cooperativity [5],Cooperativity [6],Affinity [7],Affinity [8],Affinity [9],Affinity [10],Cooperativity [11],Cooperativity [12],Affinity [13],Affinity [14],Cooperativity [15],Cooperativity [16]
N[N+]12CC[C@@]34c5ccccc5N5C(=O)C[C@@H]6OCC=C(C1)[C@H](C[C@@H]32)[C@@H]6[C@H]54 (stereo not given in full),4.9,< 4.4,> 2,0.8,2,0.8,4.5,< 4.4,5.4,< 4.8,> 2,0.8,4.7,4.3,2,0.8
C=CC[N+]12CC[C@@]34c5ccccc5N5C(=O)C[C@@H]6OCC=C(C1)[C@H](C[C@@H]32)[C@@H]6[C@H]54 (stereo not given in full),5,5,1.19,0.8,1.19,< 0.2,4.6,4.6,5.9,5.3,> 2,< 0.2,4.7,4.7,1.19,< 0.2
C=CC[N+]12CC[C@@]34c5ccccc5N5/C=C6/[C@H]7C[C@H]8[C@@]9(CC[N@@+]8(CC=C)C/C7=C/CO)c7ccccc7N(/C=C(/[C@@H](C[C@@H]31)/C(=C\CO)C2)[C@H]54)[C@@H]69 (stereo not given in full),4.7,4.7,1.19,< 0.2,0.8,0.8,3.5,< 4,6.5,6,> 2,< 0.2,4.5,4.9,0.8,< 0.2
O=C1C[C@@H]2OCC=C3C[N+]4(Cc5cccc([N+](=O)[O-])c5)CC[C@]56c7ccccc7N1[C@H]5[C@H]2[C@H]3C[C@@H]64 (stereo not given in full),5.6,< 5.2,> 2,0.8,2,0.8,4.8,< 4.7,6,< 5.4,> 2,0.8,5.1,< 4.9,2,0.8
CCC[N+]12CC[C@@]34c5ccccc5N5C(=O)C[C@@H]6OCC=C(C1)[C@H](C[C@@H]32)[C@@H]6[C@H]54 (stereo not given in full),4.9,5.2,0.8,< 0.2,0.8,< 0.2,4.5,5,5.5,5.2,2,< 0.2,4.8,5.2,0.8,< 0.2
